Laboratory results from ChEMBL document CHEMBL3576785, “Differential Targeting of Human Topoisomerase II Isoforms with Small Molecules” (J Med Chem, 2015).
Activity calls are given as the source filed them. The calls are words filed in the database; no cut-off is given here.

Columns and labels:
[1] = molecular target: DNA topoisomerase 2-alpha (Homo sapiens) (UniProt P11388); assay: Activity of TOP2A in human K562 cells assessed as poisoning activity at 100 uM after 1 hr by TARDIS assay; type: cell-based
Outline: (§1)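 TARDIS (trapped in agarose DNA immunostaining) in K562 cells, which express both isoforms at similar levels. Cells given 100 µM analogue, DMSO as vehicle control. Drug-stabilised TOP2–DNA complexes detected with isoform-specific immunofluorescence, TOP2A or TOP2B. Fluorescence quantified and normalised to VP-16-treated cells. Single-dose screen, followed by dose–response.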

[2] = Cytotoxicity against wild type human NALM6 cells assessed as growth inhibition after 5 days by XTT assay; type: functional, cell-based; conditions: NALM-6, 120 h
Outline: (§2)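 Growth inhibition in Nalm-6 wild-type, TOP2A+/- and TOP2B-/- lines. IC50 values are means ±SD of 3 replicate experiments.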

[3] = molecular target: DNA topoisomerase 2-beta (Homo sapiens) (UniProt Q02880); assay: Activity of TOP2B in human K562 cells assessed as poisoning activity at 100 uM after 1 hr by TARDIS assay; type: cell-based; outline: as §1
K562 = assay: Activity of TOP2 in human K562 cells assessed as poisoning activity by measuring phosphorylation of gamma-H2AX at Ser139 at 100 uM after 1 hr by DAPI staining-based epifluorescence microscopic analysis; type: cell-based
Outline: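 K562 cells (human leukaemia, similar expression of both TOP2 isoforms) exposed to 100 µM analogue, DMSO as vehicle control. γ-H2AX (phospho-Ser139 H2AX) detected by immunofluorescence microscopy with nuclear counterstain. Signal quantified in γ-H2AX-positive cells and normalised to VP-16-treated cells.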

[4] = Cytotoxicity against TOP2B double knockout human NALM6 cells assessed as growth inhibition after 5 days by XTT assay; type: functional, cell-based; conditions: NALM-6, 120 h; outline: as §2
NALM-6 [5] = assay: Selectivity ratio of IC50 for TOP2B double knockout human NALM6 cells to IC50 for wild type human NALM6 cells; type: functional
NALM-6 [6] = assay: Selectivity ratio of IC50 for human NALM6 cells expressing 50% TOP2A to IC50 for wild type human NALM6 cells; type: functional
[7] = Cytotoxicity against human NALM6 cells expressing 50% TOP2A assessed as growth inhibition after 5 days by XTT assay; type: functional, cell-based; conditions: NALM-6, 120 h; outline: as §2

DNA topoisomerase 2-alpha (Homo sapiens), sequence (P11388 whole entry, canonical isoform): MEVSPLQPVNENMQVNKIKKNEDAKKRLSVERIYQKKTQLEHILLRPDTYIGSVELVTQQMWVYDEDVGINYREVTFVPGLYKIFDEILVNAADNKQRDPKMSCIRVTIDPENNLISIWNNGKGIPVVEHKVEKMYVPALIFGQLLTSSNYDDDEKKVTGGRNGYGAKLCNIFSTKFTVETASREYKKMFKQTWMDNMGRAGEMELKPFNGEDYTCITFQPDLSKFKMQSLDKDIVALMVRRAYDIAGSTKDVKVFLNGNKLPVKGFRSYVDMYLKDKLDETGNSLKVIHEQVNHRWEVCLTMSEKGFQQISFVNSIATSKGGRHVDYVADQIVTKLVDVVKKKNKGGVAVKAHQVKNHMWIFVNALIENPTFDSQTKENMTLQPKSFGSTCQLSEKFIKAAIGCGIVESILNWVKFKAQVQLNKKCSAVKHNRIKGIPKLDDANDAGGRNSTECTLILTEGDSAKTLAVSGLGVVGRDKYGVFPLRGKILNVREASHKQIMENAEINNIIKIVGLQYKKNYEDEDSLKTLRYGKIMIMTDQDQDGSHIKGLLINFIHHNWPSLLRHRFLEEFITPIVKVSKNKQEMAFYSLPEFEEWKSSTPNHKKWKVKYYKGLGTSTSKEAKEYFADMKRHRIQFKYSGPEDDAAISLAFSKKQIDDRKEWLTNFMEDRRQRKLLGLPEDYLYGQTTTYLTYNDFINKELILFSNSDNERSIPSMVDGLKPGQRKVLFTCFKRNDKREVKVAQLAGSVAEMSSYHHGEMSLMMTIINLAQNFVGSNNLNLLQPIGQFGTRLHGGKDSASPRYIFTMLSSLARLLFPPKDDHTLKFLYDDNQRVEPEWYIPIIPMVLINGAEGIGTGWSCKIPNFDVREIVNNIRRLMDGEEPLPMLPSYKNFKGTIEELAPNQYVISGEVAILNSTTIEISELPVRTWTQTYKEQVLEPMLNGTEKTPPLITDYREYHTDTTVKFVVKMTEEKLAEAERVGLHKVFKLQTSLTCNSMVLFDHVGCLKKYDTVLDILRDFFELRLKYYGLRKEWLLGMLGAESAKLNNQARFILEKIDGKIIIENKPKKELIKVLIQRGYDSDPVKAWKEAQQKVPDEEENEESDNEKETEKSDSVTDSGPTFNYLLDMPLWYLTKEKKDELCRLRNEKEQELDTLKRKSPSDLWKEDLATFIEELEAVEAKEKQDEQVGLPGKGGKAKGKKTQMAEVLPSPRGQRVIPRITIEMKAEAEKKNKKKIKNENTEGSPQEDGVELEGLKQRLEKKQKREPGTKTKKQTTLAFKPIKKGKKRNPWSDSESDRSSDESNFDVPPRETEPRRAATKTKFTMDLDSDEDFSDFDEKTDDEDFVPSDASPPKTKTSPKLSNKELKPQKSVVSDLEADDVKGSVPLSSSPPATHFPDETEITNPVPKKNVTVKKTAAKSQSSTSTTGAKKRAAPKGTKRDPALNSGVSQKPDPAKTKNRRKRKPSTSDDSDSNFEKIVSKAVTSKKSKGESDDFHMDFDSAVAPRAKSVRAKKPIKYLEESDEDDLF
DNA topoisomerase 2-beta (Homo sapiens), sequence (Q02880 whole entry): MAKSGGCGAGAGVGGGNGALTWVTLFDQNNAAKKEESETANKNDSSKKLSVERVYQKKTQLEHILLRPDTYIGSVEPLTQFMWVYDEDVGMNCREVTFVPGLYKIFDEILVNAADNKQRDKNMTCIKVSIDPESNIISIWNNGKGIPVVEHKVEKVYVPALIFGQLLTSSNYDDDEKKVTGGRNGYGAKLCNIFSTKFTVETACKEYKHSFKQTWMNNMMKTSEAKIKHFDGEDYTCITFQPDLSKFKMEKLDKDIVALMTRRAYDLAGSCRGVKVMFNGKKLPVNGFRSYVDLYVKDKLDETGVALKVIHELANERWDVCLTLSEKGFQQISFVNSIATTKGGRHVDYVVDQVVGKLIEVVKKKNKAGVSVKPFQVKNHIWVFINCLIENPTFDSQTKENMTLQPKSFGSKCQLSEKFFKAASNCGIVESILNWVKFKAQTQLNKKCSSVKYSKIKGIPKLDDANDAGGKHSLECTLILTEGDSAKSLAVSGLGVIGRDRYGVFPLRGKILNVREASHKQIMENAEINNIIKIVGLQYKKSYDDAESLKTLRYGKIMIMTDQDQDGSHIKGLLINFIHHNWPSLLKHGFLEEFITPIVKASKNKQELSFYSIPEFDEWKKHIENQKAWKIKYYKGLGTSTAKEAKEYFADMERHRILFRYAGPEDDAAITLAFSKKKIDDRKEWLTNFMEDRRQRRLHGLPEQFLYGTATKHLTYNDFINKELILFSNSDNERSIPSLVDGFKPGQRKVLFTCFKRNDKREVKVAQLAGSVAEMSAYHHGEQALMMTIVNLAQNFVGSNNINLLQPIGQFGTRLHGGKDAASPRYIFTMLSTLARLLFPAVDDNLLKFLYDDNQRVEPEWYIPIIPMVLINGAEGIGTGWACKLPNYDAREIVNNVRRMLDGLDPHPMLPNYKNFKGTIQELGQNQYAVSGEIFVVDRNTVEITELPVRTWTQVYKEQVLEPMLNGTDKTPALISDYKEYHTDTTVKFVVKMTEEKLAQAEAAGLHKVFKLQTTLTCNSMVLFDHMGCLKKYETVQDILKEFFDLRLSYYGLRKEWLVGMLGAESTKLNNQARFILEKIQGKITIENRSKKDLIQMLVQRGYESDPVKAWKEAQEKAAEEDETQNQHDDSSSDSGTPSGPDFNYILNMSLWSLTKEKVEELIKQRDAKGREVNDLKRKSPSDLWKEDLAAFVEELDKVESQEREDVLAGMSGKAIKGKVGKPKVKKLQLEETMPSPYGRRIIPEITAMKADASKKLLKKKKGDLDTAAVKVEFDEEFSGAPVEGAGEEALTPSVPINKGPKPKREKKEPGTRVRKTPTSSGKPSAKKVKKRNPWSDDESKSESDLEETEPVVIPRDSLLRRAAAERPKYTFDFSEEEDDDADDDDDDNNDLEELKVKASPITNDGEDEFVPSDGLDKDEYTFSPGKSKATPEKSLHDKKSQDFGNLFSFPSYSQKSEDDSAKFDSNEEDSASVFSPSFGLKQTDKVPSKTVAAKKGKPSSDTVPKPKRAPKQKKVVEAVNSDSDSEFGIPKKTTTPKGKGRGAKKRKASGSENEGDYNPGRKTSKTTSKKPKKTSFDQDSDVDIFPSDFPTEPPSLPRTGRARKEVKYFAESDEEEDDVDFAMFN

| Compound | Activity [1] | IC50 [2] [nM] | Activity [3] | Activity (K562) | IC50 [4] [nM] | Ratio IC50 (NALM-6 [5]) | Ratio IC50 (NALM-6 [6]) | IC50 [7] [nM] |
| --- | --- | --- | --- | --- | --- | --- | --- | --- |
| COC(=O)CCCCCn1cc(CO[C@@H]2c3cc4c(cc3[C@@H](c3cc(OC)c(O)c(OC)c3)[C@H]3C(=O)OC[C@@H]32)OCO4)nn1 | Active | 3900 | Active | Active | – | – | – | – |
| COc1cc([C@@H]2c3cc4c(cc3[C@@H](OCc3cn(-c5ccc(O)cc5)nn3)[C@H]3COC(=O)[C@H]23)OCO4)cc(OC)c1O | Active | 3400 | Active | Active | 1920 | 0.6 | 1 | 3500 |
| COc1cc([C@@H]2c3cc4c(cc3[C@@H](OCc3cn(CCCN(C)C)nn3)[C@H]3COC(=O)[C@H]23)OCO4)cc(OC)c1O | Active | 1200 | Active | Active | 2360 | 2 | 1.6 | 1900 |
| COc1cc([C@@H]2c3cc4c(cc3[C@@H](OCc3cn(Cc5ccc(C(=O)O)cc5)nn3)[C@H]3COC(=O)[C@H]23)OCO4)cc(OC)c1OC | – | > 10000 | – | Active | – | – | – | – |
| COc1cc([C@@H]2c3cc4c(cc3[C@@H](O[C@@H]3O[C@@H]5CO[C@@H](C)O[C@H]5[C@H](O)[C@H]3O)[C@H]3COC(=O)[C@H]23)OCO4)cc(OC)c1O [ETOPOSIDE] | Active | 134 | Active | Active | 182 | 1.4 | 1.7 | 234 |
| COc1cc([C@@H]2c3cc4c(cc3[C@@H](n3cc(CN(C)C)nn3)[C@H]3COC(=O)[C@H]23)OCO4)cc(OC)c1O | Active | 620 | Active | Active | 1320 | 2.1 | 1.4 | 850 |
